rCAG binder: binders of r(CAG) RNA repeats, primary screen, biochemical, fluorescence. r(CAG) RNA repeat, TO-PRO-1 dye displacement fluorescence. inhibition, % at 3 µM. 1.3% of 370,000 active;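 active means inhibition above the plate cutoff, the mean of all test compounds on that plate plus 3 SD, cut at about 35% in these data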;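 further: 0% = DMSO alone and 100% = 100 µM mitoxantrone as full dye displacement; higher means more dye released from RNA so lower well fluorescence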
SIAE primary: human SIAE inhibitors, primary screen, biochemical, fluorescence polarization, FP-Rh probe, 1536-well HTS; Sialate O-acetylesterase (Homo sapiens), Q9HAT2; 0.69% of 370,000 active; inhibition, % at 9.66 µM; SIAE FP-Rh probe binding;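 active means inhibition above a cutoff: mean of compounds within the control limits plus 3 SD of those, cut at about 17% in these data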;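 further: 0% = plate median of compound wells and 100% = probe without SIAE protein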
HTRA1 inh: HTRA1 serine protease inhibitors, primary screen, biochemical, fluorescence polarization, HTS | AID 504803, 2011 | 0.5% of 340,000 active | inhibition, % at 5.96 µM | recombinant HTRA1, FP-rhodamine activity-based probe; in the data active means inhibition above about 36%;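 further: 0% = enzyme with DMSO and 100% = wells lacking enzyme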
PRMT1 FP inh: PRMT1 methyltransferase inhibitors, primary screen, biochemical, fluorescence polarization; recombinant PRMT1, activity-based probe fluorescence polarization; 1.3% of 370,000 active; inhibition, % at 2.79 µM; AID 652257, 2013; Protein arginine N-methyltransferase 1 (Homo sapiens), Q99873;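 active means inhibition above about 21% made by adding two undisclosed values, limit read from the data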
Target sequence (Q99873 whole entry, looked up): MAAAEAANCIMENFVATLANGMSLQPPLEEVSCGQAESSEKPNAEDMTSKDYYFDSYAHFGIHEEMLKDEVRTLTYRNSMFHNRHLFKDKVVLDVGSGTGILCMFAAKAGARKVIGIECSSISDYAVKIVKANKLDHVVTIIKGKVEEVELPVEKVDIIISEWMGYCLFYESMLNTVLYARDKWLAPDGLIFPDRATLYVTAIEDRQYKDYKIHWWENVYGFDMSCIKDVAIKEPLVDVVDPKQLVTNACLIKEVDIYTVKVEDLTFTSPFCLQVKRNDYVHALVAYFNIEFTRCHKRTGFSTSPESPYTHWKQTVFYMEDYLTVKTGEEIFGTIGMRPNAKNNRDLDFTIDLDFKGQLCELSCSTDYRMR
mABHD4 FP: ABHD4 inhibitors, primary screen, biochemical, fluorescence polarization, mouse | inhibition, % at 8.92 µM | (Lyso)-N-acylphosphatidylethanolamine lipase (Mus musculus), Q8VD66 | purified mABHD4, FP-Rh probe fluorescence polarization | 0.54% of 370,000 active;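 active means inhibition exceeding the mean over every tested compound plus 3 SD, cut at about 30% in these data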;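 further: 0% = plate median of compound wells and 100% = S159A mutant with DMSO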
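System: mouse ABHD4 enzyme, wild type / Medium: HEPES pH 7.0, NaCl, Pluronic buffer / Reagent: FP-Rh activity-based fluorescent probe / Control set: S159A mutant high control, sample median low control / Detection: fluorescence polarization with parallel and perpendicular emission, 525/598 nm / Schedule: 45 min + 60 min at 25 °C / Compound dosing: 8.92 µM, single dose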
* marks the source's active call; other numbers are inactive results; x = no result shown. In the library only some 3.3% were active in any assay of this set; here they are far more common.

SMILES	rCAG binder	SIAE primary	HTRA1 inh	PRMT1 FP inh	mABHD4 FP
CCNC(=S)N1CCc2cc(OC)c(OC)cc2C1COc1ccc(OC)cc1 (stereo unspecified)	-2.0	5.3	-14.2	-0.3	-3.0
CC(=O)Nc1ccc(SCc2c(C)noc2C)cc1	-4.2	3.6	-1.9	21.4*	-3.8
CC(=O)Nc1ccc(SC[C@H](CC(C)C)N2CCN(CC(C)C)CCC2=O)cc1	-10.1	-1.3	-6.2	23.2*	-6.4
C[C@H]1CN([C@@H](C)CO)C(=O)CCCn2nncc2CO[C@@H]1CN(C)Cc1ccncc1	2.2	2.3	-1.3	1.0	6.8
CCC(Sc1nc(C)cc(C)n1)C(=O)NC1=NN=C(c2ccc(C)cc2)CS1 (stereo unspecified)	2.6	-21.0	-3.3	49.1*	-0.2
COc1cc(OC)cc(C(=O)OC(C)C(=O)NC2CCCc3ccccc32)c1 (stereo unspecified)	-2.0	1.9	-5.8	-4.6	-2.1
O=C(Nc1ccccc1N1CCCC1)c1cccc(S(=O)(=O)N2CCOCC2)c1	2.8	-1.3	2.3	-1.3	-2.3
CC(C)C[C@H](NC(=O)C1CCCC1)C(=O)N1CCC[C@H]1C(=O)NCc1ccccc1	1.6	-7.2	x	-3.8	-1.9
CCCNc1cc(=O)n(C)c(=O)n1C	0.5	-0.3	-0.6	0.0	1.5
Cc1ccc(-c2cc(C(=O)N3CCN(c4ncccn4)CC3)c3cc(Br)ccc3n2)o1	8.4	-4.4	-8.5	49.4*	-1.4
CCCCCN1CCCCC(NC(=O)c2cc(OC)c(OC)c(OC)c2)C1=O (stereo unspecified)	-1.5	-6.6	x	0.7	-1.9
CCOc1ccccc1-c1c2cc(O)c(=O)cc-2oc2cc(O)c(O)cc12	x	x	85.1*	x	x
O=C(C=C1SCCS1)/C=C/c1ccco1	10.2	0.4	-3.1	21.7*	7.9
Cc1c(OC(C)C(=O)NC(Cc2c[nH]c3ccc(O)cc23)C(=O)O)ccc2c1oc(=O)c1ccccc12 (stereo unspecified)	58.0*	7.3	9.9	5.1	11.2
C(/C=C\c1ccco1)=NN1CCN(Cc2cccc3ccccc23)CC1	6.0	11.2	x	5.8	15.8
Oc1ccc2c(c1)C1CCCC1(N1CCOCC1)O2 (stereo unspecified)	24.7	8.9	-4.7	27.2*	34.2*
CCOC(=O)[C@]12CCCCC/C=C\1N(CCc1ccc(Cl)cc1)C(=O)[C@H]2CC(=O)NCCC(C)C	2.5	-0.6	x	2.8	0.0
Clc1ccc(-c2nnc(SCc3cccc4ccccc34)n2-c2ccc(Cl)cc2)cc1	5.4	-4.3	x	-1.0	-15.1
Cc1ccc(/C=N\Nc2nc3ccc(Cl)cc3[nH]2)o1	9.0	1.8	6.6	-0.1	25.6
C=CCSc1nnc2c(n1)OC(c1c(C)[nH]n(-c3ccccc3)c1=O)Nc1ccccc1-2 (stereo unspecified)	40.9*	-12.7	-5.0	11.2	-14.9
CCOc1ccccc1NC(=O)C1C2C=CC(O2)C1C(=O)O (stereo unspecified)	2.8	3.1	0.9	23.0*	2.2
CCCCn1c(N)c(Br)c(=O)[nH]c1=O	-3.7	4.2	-2.7	8.1	-0.1
COC(=O)CCC(=O)Nc1sc(Cc2ccccc2)c(C)c1C(N)=O	6.6	-1.6	-0.2	24.3*	3.0
COc1ccc(C(=O)NC2CCCN(Cc3ccc(Cl)cc3)C2)c(OC)c1 (stereo unspecified)	-7.3	-4.9	-27.3	-7.9	-11.3
O=c1oc2c3c4c(cc2s1)CCCN4CCC3	2.1	14.0	14.7	75.3*	17.6
SMILES	rCAG binder	SIAE primary	HTRA1 inh	PRMT1 FP inh	mABHD4 FP
O=C(O)CCc1ccc(-c2ccc(Br)cc2)n1CC(=O)O	16.2	1.0	-7.5	7.7	-3.1
COc1cc(/C=C2/SC(=S)N(Cc3ccccc3)C2=O)cc(Cl)c1O	14.3	-199.4	-88.2	-0.6	-139.7
O=C(NCc1nnnn1-c1ccc(F)cc1)C(=O)c1c[nH]c2ccccc12	4.6	5.3	-2.7	-1.1	3.2
CC1CCCCC12NC(=O)N(CC(=O)N(C)Cc1nc3ccccc3c(=O)[nH]1)C2=O (stereo unspecified)	2.1	9.0	-1.9	-2.3	0.3
O=C(c1ccccc1Sc1cccc2ccccc12)N1CCOCC1	-1.1	4.8	-7.4	0.0	5.7
C=CCN(CC=C)C(=S)Nc1ccc2nsnc2c1	6.2	-0.5	-0.8	28.1*	-1.6

Compound activity deposited in PubChem BioAssay by The Scripps Research Institute Molecular Screening Center.
